ChEMBL document CHEMBL4270522, “Halogenated trimethoprim derivatives as multidrug-resistant Staphylococcus aureus therapeutics” (Bioorg Med Chem, 2018)
Values after ≈ are worked out from the molar mass of the structure shown.

Columns and labels:
[1] = tested on: Staphylococcus aureus; assay: Bactericidal activity against methicillin-resistant Staphylococcus aureus USA300 preincubated for 20 hrs followed by agar plating and measured after 18 to 20 hrs; format: functional
Method in brief: (§1)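 MBC taken from broth microdilution (final about 10^5 CFU/mL, Mueller-Hinton broth, 37 °C for 20 h). Clear wells (basal optical density) were spread on TSA plates and incubated at 37 °C for 18–20 h. The lowest concentration giving no colonies is reported. At least triplicate.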

[2] = tested on: Staphylococcus aureus; assay: Antibacterial activity against methicillin-resistant Staphylococcus aureus USA300 at 5 ug after 18 to 20 hrs by CLSI disk diffusion assay; format: functional; details: read-out: DIZ
Method in brief: (§2)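 Disk diffusion on 4 mm Mueller-Hinton agar swabbed with about 10^8 CFU/mL suspension in PBS; 6 mm paper disk loaded with 5 µg compound in DMSO; 37 °C ambient air for 18–20 h; diameter of the complete inhibition zone measured in mm with callipers from the plate back; at least three independent experiments, mean with standard error; 6 mm means no inhibition.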

[3] = tested on: Staphylococcus aureus; assay: Bactericidal activity against methicillin-susceptible Staphylococcus aureus ATCC 29213 preincubated for 20 hrs followed by agar plating and measured after 18 to 20 hrs; format: functional
Method in brief: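 Broth microdilution per CLSI guideline. Compounds diluted 2-fold in MHB from 100 mM DMSO stocks. Inoculum ~10^5 CFU/mL final, from overnight TSB culture diluted in PBS. Plates incubated at 37 °C. Wells without growth by optical density spread on TSA and incubated at 37 °C. MBC is the lowest concentration giving no colonies. At least triplicate.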

[4] = tested on: Staphylococcus aureus; assay: Antibacterial activity against methicillin-resistant Staphylococcus aureus USA300 after 20 hrs by CLSI microdilution assay; format: functional; details: USA300, 20 h
[5] = tested on: Staphylococcus aureus; assay: Bactericidal activity against hospital-associated methicillin-resistant Staphylococcus aureus COL preincubated for 20 hrs followed by agar plating and measured after 18 to 20 hrs; format: functional; method in brief: as §1
[6] = tested on: Staphylococcus aureus; assay: Antibacterial activity against hospital-associated methicillin-resistant Staphylococcus aureus COL after 20 hrs by CLSI microdilution assay; format: functional
[7] = tested on: Staphylococcus aureus; assay: Antibacterial activity against methicillin-susceptible Staphylococcus aureus ATCC 25923 at 5 ug after 18 to 20 hrs by CLSI disk diffusion assay; format: functional; details: read-out: DIZ
Method in brief: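 Mueller-Hinton agar, 4 mm deep, swabbed with PBS-diluted overnight TSB culture (~10^8 CFU/mL). Paper disk (6 mm) loaded with compound in DMSO, incubated 37 °C in ambient air. Complete inhibition zone diameter read from plate back with callipers; 6 mm means no inhibition. At least three independent experiments, mean with standard error.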

[8] = tested on: Staphylococcus aureus; assay: Antibacterial activity against hospital-associated methicillin-resistant Staphylococcus aureus COL at 5 ug after 18 to 20 hrs by CLSI disk diffusion assay; format: functional; details: read-out: DIZ; method in brief: as §2
[9] = tested on: A549; assay: Cytotoxicity against human A549 cells after 24 to 48 hrs by fluorescence-based assay; format: cell-based
Method in brief: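 A549 cells, ~10^4 per well in DMEM, given 2-fold serial dilutions of compound (DMSO stock diluted in DMEM). Incubated at 37 °C, 5% CO2. PrestoBlue added for 1 h, then fluorescence read at excitation 535 nm and emission 610 nm as a measure of viable cells.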

[10] = tested on: Staphylococcus aureus; assay: Antibacterial activity against methicillin-susceptible Staphylococcus aureus ATCC 29213 after 20 hrs by CLSI microdilution assay; format: functional; details: ATCC 29213, 20 h
[11] = tested on: Staphylococcus aureus; assay: Synergistic antibacterial activity against methicillin-susceptible Staphylococcus aureus ATCC 29213 in presence of TMP-Br after 20 hrs by broth microdilution-based checkerboard titration assay; format: functional
[12] = tested on: Staphylococcus aureus; assay: Potentiation of TMP-Cl-mediated antibacterial activity against methicillin-resistant Staphylococcus aureus USA300 assessed as TMP-Cl MIC after 20 hrs by CLSI microdilution assay (reference value: 2.50 microg/ml); format: functional; details: USA300, 20 h
[13] = tested on: Staphylococcus aureus; assay: microbe, parasite or virus in culture; format: functional; details: ATCC 29213, 20 h
[14] = tested on: Staphylococcus aureus; assay: Synergistic antibacterial activity against hospital-associated methicillin-resistant Staphylococcus aureus COL in presence of TMP-Br after 20 hrs by broth microdilution-based checkerboard titration assay; format: functional
[15] = tested on: Staphylococcus aureus; assay: Synergistic antibacterial activity against methicillin-susceptible Staphylococcus aureus ATCC 29213 in presence of TMP-Cl after 20 hrs by broth microdilution-based checkerboard titration assay; format: functional
[16] = tested on: Staphylococcus aureus; assay: microbe, parasite or virus in culture; format: functional; details: ATCC 29213, 20 h; remark: listed apart in the source
[17] = tested on: Staphylococcus aureus; assay: microbe, parasite or virus in culture; format: functional; details: USA300, 20 h
[18] = tested on: Staphylococcus aureus; assay: Synergistic antibacterial activity against methicillin-resistant Staphylococcus aureus USA300 in presence of TMP-Br after 20 hrs by broth microdilution-based checkerboard titration assay; format: functional
[19] = tested on: Staphylococcus aureus; assay: Potentiation of TMP-mediated antibacterial activity against hospital-associated methicillin-resistant Staphylococcus aureus COL assessed as TMP MIC after 20 hrs by CLSI microdilution assay (reference value: 5 microg/ml); format: functional
[20] = tested on: Staphylococcus aureus; assay: Synergistic antibacterial activity against methicillin-resistant Staphylococcus aureus USA300 in presence of TMP after 20 hrs by broth microdilution-based checkerboard titration assay; format: functional
[21] = tested on: Staphylococcus aureus; assay: microbe, parasite or virus in culture; format: functional; details: USA300, 20 h; remark: listed apart in the source
[22] = tested on: Staphylococcus aureus; assay: Potentiation of TMP-Cl-mediated antibacterial activity against hospital-associated methicillin-resistant Staphylococcus aureus COL assessed as TMP-Cl MIC after 20 hrs by CLSI microdilution assay (reference value: 5 microg/ml); format: functional
[23] = tested on: Staphylococcus aureus; assay: Synergistic antibacterial activity against methicillin-susceptible Staphylococcus aureus ATCC 29213 in presence of TMP after 20 hrs by broth microdilution-based checkerboard titration assay; format: functional
[24] = tested on: Staphylococcus aureus; assay: Synergistic antibacterial activity against hospital-associated methicillin-resistant Staphylococcus aureus COL in presence of TMP-Cl after 20 hrs by broth microdilution-based checkerboard titration assay; format: functional
[25] = tested on: Staphylococcus aureus; assay: Synergistic antibacterial activity against hospital-associated methicillin-resistant Staphylococcus aureus COL in presence of TMP-I after 20 hrs by broth microdilution-based checkerboard titration assay; format: functional
[26] = tested on: Staphylococcus aureus; assay: microbe, parasite or virus in culture; format: functional; details: ATCC 29213, 20 h; remark: listed apart in the source
[27] = tested on: Staphylococcus aureus; assay: Potentiation of TMP-I-mediated antibacterial activity against hospital-associated methicillin-resistant Staphylococcus aureus COL assessed as TMP-I MIC after 20 hrs by CLSI microdilution assay (reference value: 2.50 microg/ml); format: functional
[28] = tested on: Staphylococcus aureus; assay: Synergistic antibacterial activity against methicillin-susceptible Staphylococcus aureus ATCC 29213 in presence of TMP-I after 20 hrs by broth microdilution-based checkerboard titration assay; format: functional
[29] = tested on: Staphylococcus aureus; assay: Synergistic antibacterial activity against hospital-associated methicillin-resistant Staphylococcus aureus COL in presence of TMP after 20 hrs by broth microdilution-based checkerboard titration assay; format: functional
[30] = tested on: Staphylococcus aureus; assay: Synergistic antibacterial activity against methicillin-resistant Staphylococcus aureus USA300 in presence of TMP-Cl after 20 hrs by broth microdilution-based checkerboard titration assay; format: functional
[31] = tested on: Staphylococcus aureus; assay: Potentiation of TMP-Br-mediated antibacterial activity against hospital-associated methicillin-resistant Staphylococcus aureus COL assessed as TMP-Br MIC after 20 hrs by CLSI microdilution assay (reference value: 5 microg/ml); format: functional
[32] = tested on: Staphylococcus aureus; assay: microbe, parasite or virus in culture; format: functional; details: USA300, 20 h; remark: listed apart in the source
[33] = tested on: Staphylococcus aureus; assay: microbe, parasite or virus in culture; format: functional; details: ATCC 29213, 20 h; remark: listed apart in the source
[34] = tested on: Staphylococcus aureus; assay: Synergistic antibacterial activity against methicillin-resistant Staphylococcus aureus USA300 in presence of TMP-I after 20 hrs by broth microdilution-based checkerboard titration assay; format: functional
[35] = tested on: Staphylococcus aureus; assay: Potentiation of sulfamethoxazole-mediated antibacterial activity against methicillin-resistant Staphylococcus aureus USA300 assessed as sulfamethoxazole MIC after 20 hrs by CLSI microdilution assay (reference value: 100 microg/ml); format: functional; details: USA300, 20 h
[36] = tested on: Staphylococcus aureus; assay: Synergistic antibacterial activity against methicillin-susceptible Staphylococcus aureus ATCC 29213 in presence of sulfamethoxazole after 20 hrs by broth microdilution-based checkerboard titration assay; format: functional
[37] = tested on: Staphylococcus aureus; assay: Synergistic antibacterial activity against hospital-associated methicillin-resistant Staphylococcus aureus COL in presence of sulfamethoxazole after 20 hrs by broth microdilution-based checkerboard titration assay; format: functional
[38] = tested on: Staphylococcus aureus; assay: Potentiation of sulfamethoxazole-mediated antibacterial activity against hospital-associated methicillin-resistant Staphylococcus aureus COL assessed as sulfamethoxazole MIC after 20 hrs by CLSI microdilution assay (reference value: 200 microg/ml); format: functional
[39] = tested on: Staphylococcus aureus; assay: Synergistic antibacterial activity against methicillin-resistant Staphylococcus aureus USA300 in presence of sulfamethoxazole after 20 hrs by broth microdilution-based checkerboard titration assay; format: functional
[40] = tested on: Staphylococcus aureus; assay: Synergistic antibacterial activity against methicillin-resistant Staphylococcus aureus USA300 assessed as fractional inhibitory concentration index in presence of sulfamethoxazole after 18 hrs by broth microdilution-based checkerboard titration assay; format: functional
[41] = tested on: Staphylococcus aureus; assay: Potentiation of sulfamethoxazole-mediated antibacterial activity against methicillin-susceptible Staphylococcus aureus ATCC 29213 assessed as sulfamethoxazole MIC after 20 hrs by CLSI microdilution assay (reference value: 100 microg/ml); format: functional; details: ATCC 29213, 20 h
[42] = tested on: Staphylococcus aureus; assay: Synergistic antibacterial activity against methicillin-susceptible Staphylococcus aureus ATCC 29213 assessed as fractional inhibitory concentration index in presence of sulfamethoxazole after 18 hrs by broth microdilution-based checkerboard titration assay; format: functional
[43] = tested on: Staphylococcus aureus; assay: Synergistic antibacterial activity against hospital-associated methicillin-resistant Staphylococcus aureus COL assessed as fractional inhibitory concentration index in presence of sulfamethoxazole after 18 hrs by broth microdilution-based checkerboard titration assay; format: functional

Q: With `COc1ccc(Cc2cnc(N)nc2N)cc1OC` [DIAVERIDINE] as the molecule, how does the MBC [1] read?
A: 10 µg/mL (≈ 38.4 µM)

Q: What about the zone of inhibition at 5 µg/disc [2] of the same molecule?
A: 6 mm

Q: And the MBC [3]?
A: 5 µg/mL (≈ 19.2 µM)

Q: And the MIC [4]?
A: 5 µg/mL (≈ 19.2 µM)

Q: What about the MBC [5] of the same molecule?
A: 20 µg/mL (≈ 76.8 µM)

Q: What about the MIC [6] of the same molecule?
A: 10 µg/mL (≈ 38.4 µM)

Q: What about the zone of inhibition at 5 µg/disc [7] of the same molecule?
A: 8.81 mm

Q: And the zone of inhibition at 5 µg/disc [8]?
A: 6 mm

Q: What about the IC50 [9] of the same molecule?
A: > 1000 µM

Q: And the MIC [10]?
A: 5 µg/mL (≈ 19.2 µM)

Q: Which results are given for `Cc1cc(NS(=O)(=O)c2ccc(N)cc2)no1` [SULFAMETHOXAZOLE]?
A: FIC [11]: 0.06; MIC [12]: 0.16 µg/mL; MIC [13]: 0.08 µg/mL (≈ 0.316 µM); FIC [14]: 0.06; FIC [15]: 0.06; MIC [16]: 0.08 µg/mL (≈ 0.316 µM); MIC [17]: 0.16 µg/mL (≈ 0.632 µM); FIC [18]: 0.12; MIC [19]: 0.31 µg/mL; FIC [20]: 0.06; MIC [4]: 100 µg/mL (≈ 395 µM); MIC [21]: 0.08 µg/mL (≈ 0.316 µM); MIC [22]: 0.31 µg/mL; MIC [6]: 200 µg/mL (≈ 790 µM); FIC [23]: 0.06; FIC [24]: 0.06; FIC [25]: 0.06; MIC [26]: 0.08 µg/mL (≈ 0.316 µM); MIC [27]: 0.16 µg/mL; MIC [10]: 100 µg/mL (≈ 395 µM); FIC [28]: 0.06; FIC [29]: 0.06; FIC [30]: 0.06; MIC [31]: 0.31 µg/mL; MIC [32]: 0.08 µg/mL (≈ 0.316 µM); MIC [33]: 0.08 µg/mL (≈ 0.316 µM); FIC [34]: 0.06

Q: Which results are given for `COc1cc(Cc2cnc(N)nc2N)cc(OC)c1OC` [TRIMETHOPRIM]?
A: MIC [35]: 6.25 µg/mL; MBC [1]: 2.5 µg/mL (≈ 8.61 µM); zone of inhibition at 5 µg/disc [2]: 22.8 mm; MBC [3]: 1.25 µg/mL (≈ 4.31 µM); MIC [4]: 1.25 µg/mL (≈ 4.31 µM); MBC [5]: 10 µg/mL (≈ 34.4 µM); FIC [36]: 0.06; FIC [37]: 0.06; MIC [6]: 5 µg/mL (≈ 17.2 µM); MIC [38]: 12.5 µg/mL; FIC [39]: 0.06; zone of inhibition at 5 µg/disc [7]: 20.2 mm; zone of inhibition at 5 µg/disc [8]: 6 mm; fractional inhibitory concentration index (FICI) [40]: 0.12; MIC [10]: 1.25 µg/mL (≈ 4.31 µM); MIC [41]: 6.25 µg/mL; fractional inhibitory concentration index (FICI) [42]: 0.12; fractional inhibitory concentration index (FICI) [43]: 0.12
